The values that follow come from ChEMBL document CHEMBL1157086, “Sesquiterpenoid aminoquinones from the marine sponge Dysidea sp” (J Nat Prod, 2010).

pIC50: −log10 of the molar value. The source made the active and inactive calls. The calls are words filed in the database; no cut-off is given here.

Experiment [1] relates to Ehrlich. The experiment in a line: Cytotoxicity activity against mouse EAC at 100 ug/ml. It is filed as functional, cell-based.
Experiment [2] concerns Staphylococcus aureus. The experiment in a line: Antibacterial activity against Staphylococcus aureus at 100 ug/ml. It is filed as functional, organism-based.
Experiment [3] deals with Escherichia coli. The experiment in a line: Antibacterial activity against Escherichia coli at 100 ug/ml. The experiment is classed as functional, organism-based.
Experiment [4] deals with Candida albicans. The experiment in a line: Antifungal activity against Candida albicans at 100 ug/ml. The experiment is classed as functional, organism-based.
Experiment [5] has as its system Radical scavenging activity. The experiment in a line: Antioxidant activity assessed as DPPH radical scavenging activity after 30 mins. It is filed as functional. In short, it runs like this: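 In EtOH, test concentrations 5, 10, 20, 50, 100 µM mixed with DPPH (0.1 mM final). A517 read after 30 min. Percent inhibition calculated against DPPH-only control, corrected for the compound's own absorbance at 517 nm. IC50 taken from the plotted inhibition curve as the concentration scavenging 50% of DPPH. Trolox served as positive control.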
In general terms: Loss of DPPH colour is used to gauge radical scavenging.

Consider `C=C1CCC[C@H]2[C@](C)(CC3=CC(=O)C=C(NC)C3=O)[C@@H](C)CC[C@@]12C`, for which the outcome in experiment [1], in experiment [2], in experiment [3] and in experiment [4] was inactive.
The term pIC50 denotes −log10 of the IC50, conventionally taken in molar units. Regarding `Cc1c(C)c2c(c(C)c1O)CCC(C)(C(=O)O)O2` (centres undefined) [TROLOX], the pIC50 in experiment [5] was 4.80.
In the case of `C=C1CCC[C@H]2[C@](C)(CC3=CC(=O)C(N)=CC3=O)[C@@H](C)CC[C@@]12C`, the result in experiment [1], in experiment [2], in experiment [3] and in experiment [4] was inactive.
As for `C=C1CCC[C@H]2[C@](C)(CC3=CC(=O)C(Nc4ccc(O)c(C[C@]5(C)[C@@H](C)CC[C@@]6(C)C(=C)CCC[C@@H]56)c4)=CC3=O)[C@@H](C)CC[C@@]12C` [POPOLOHUANONE F], the pIC50 in experiment [5] is 4.46. For the same compound, the outcome in experiment [1], in experiment [2], in experiment [3] and in experiment [4] was inactive.
Consider `C=C1CCC[C@H]2[C@](C)(CC3=CC(=O)C=C(N)C3=O)[C@@H](C)CC[C@@]12C`, for which the outcome in experiment [1], in experiment [2], in experiment [3] and in experiment [4] was inactive.
In the case of `C=C1CCC[C@H]2[C@](C)(CC3=CC(=O)C(NC)=CC3=O)[C@@H](C)CC[C@@]12C`, the result in experiment [1], in experiment [2], in experiment [3] and in experiment [4] was inactive.
In the case of `C=C1CCC[C@H]2[C@](C)(Cc3cc(O)ccc3O)[C@@H](C)CC[C@@]12C` [ARENAROL], the pIC50 in experiment [5] is 4.72.
For the compound `C=C1CCC[C@H]2[C@](C)(CC3=CC(=O)C=C(Nc4ccc(O)c(C[C@]5(C)[C@@H](C)CC[C@@]6(C)C(=C)CCC[C@@H]56)c4)C3=O)[C@@H](C)CC[C@@]12C` [POPOLOHUANONE A], the pIC50 in experiment [5] was 4.46.
